Laboratory results taken from ChEMBL document CHEMBL3351536, “A new avenue toward androgen receptor pan-antagonists: C2 sterically hindered substitution of hydroxy-propanamides” (J Med Chem, 2014).
pIC50: −log10 of the molar value. Calls of active or inactive are those of the source. The rule behind the calls is not given here.

How the values were obtained:
[1] = target: T1, Androgen receptor (Homo sapiens) (UniProt P10275); assay: Displacement of [3H]R1881 from androgen receptor in human LNCAP cells at 1 uM after 24 hrs by liquid scintillation counting; assay type: cell-based
T1 sequence (whole entry): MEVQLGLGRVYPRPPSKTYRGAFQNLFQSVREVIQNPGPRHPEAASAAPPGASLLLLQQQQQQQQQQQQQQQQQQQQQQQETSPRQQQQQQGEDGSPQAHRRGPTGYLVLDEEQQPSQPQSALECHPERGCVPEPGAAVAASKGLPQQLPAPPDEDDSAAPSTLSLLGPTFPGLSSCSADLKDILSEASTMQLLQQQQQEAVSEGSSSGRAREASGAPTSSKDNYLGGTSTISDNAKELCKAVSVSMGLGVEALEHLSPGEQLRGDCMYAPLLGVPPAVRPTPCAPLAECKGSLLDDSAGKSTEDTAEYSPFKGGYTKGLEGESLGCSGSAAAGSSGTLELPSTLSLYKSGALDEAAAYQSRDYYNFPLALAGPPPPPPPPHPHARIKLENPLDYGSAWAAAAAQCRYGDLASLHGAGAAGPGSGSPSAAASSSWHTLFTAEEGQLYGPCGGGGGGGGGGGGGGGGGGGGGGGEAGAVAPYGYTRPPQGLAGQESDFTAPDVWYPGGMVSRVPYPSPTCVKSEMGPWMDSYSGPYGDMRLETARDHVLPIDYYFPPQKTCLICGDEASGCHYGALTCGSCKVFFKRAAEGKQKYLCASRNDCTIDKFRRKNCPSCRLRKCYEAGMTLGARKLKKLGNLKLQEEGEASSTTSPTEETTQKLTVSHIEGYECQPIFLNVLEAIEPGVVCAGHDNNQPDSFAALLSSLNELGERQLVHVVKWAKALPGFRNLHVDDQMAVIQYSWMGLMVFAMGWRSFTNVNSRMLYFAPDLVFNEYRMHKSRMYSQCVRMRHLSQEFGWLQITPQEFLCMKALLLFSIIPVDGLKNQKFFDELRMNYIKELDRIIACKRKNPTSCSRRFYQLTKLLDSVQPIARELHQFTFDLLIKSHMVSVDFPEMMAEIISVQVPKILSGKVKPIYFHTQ

[2] = target: T1, Androgen receptor (Homo sapiens); assay: Displacement of [3H]R1881 from androgen receptor in human LNCAP cells at 2 uM after 24 hrs by liquid scintillation counting; assay type: cell-based
[3] = target: T1, Androgen receptor (Homo sapiens); assay: Effect on nuclear import of wild-type human androgen receptor expressed in COS7 cells at 10 uM after 1 hr by immunofluorescence analysis; assay type: cell-based; conditions: COS-7
Procedure, shortened: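 Cos-7 cells on coverslips made quiescent, transfected with 1 μg pSG5-hAR, then stimulated with 10 nM R1881 for 60 min ± compounds. AR detected by immunofluorescence with anti-C19 antibody and Texas red secondary; nuclei stained with Hoechst.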

LNCaP [4] = assay: Inhibition of R1881-induced DNA synthesis in human LNCAP cells at 10 to 20 uM after 18 hrs by BrdU incorporation assay; assay type: functional, cell-based
Procedure, shortened: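 Quiescent LNCaP cells on coverslips treated 18 h with 10 nM R1881 ± compound (10 or 20 μM), then pulsed with 100 μM BrdU. Incorporation scored by anti-BrdU immunofluorescence as % of total nuclei.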

LNCaP [5] = assay: Inhibition of R1881-induced migration of human LNCAP cells at 10 uM by transwell assay; assay type: functional, cell-based
Procedure, shortened: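 Quiescent LNCaP cells on collagen-coated transwell filters, 24 h after seeding, treated with 10 nM R1881 ± 10 μM compound. Migrated cells stained with Hoechst and counted by fluorescence microscopy; data given as relative increase in migrated cells.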

LNCaP [6] = assay: Inhibition of R1881-induced migration of human LNCAP cells at 10 uM after 24 hrs by wound-healing assay; assay type: functional, cell-based
Procedure, shortened: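 Confluent quiescent LNCaP monolayers scratched, washed, and given 10 nM R1881 ± 10 μM compound for 24 h. Wound closure assessed from phase-contrast images; four experiments.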

LNCaP [7] = assay: Effect on cell migration in serum-stimulated human LNCAP cells by transwell assay; assay type: ADME, cell-based
[8] = Inhibition of R1881-induced DNA synthesis in Androgen receptor-negative human DU145 cells at 10 to 20 uM after 18 hrs by BrdU incorporation assay; assay type: cell-based; conditions: du-145, 18 h
LNCaP [9] = assay: Growth inhibition of human LNCAP cells expressing mutant androgen receptor after 144 hrs by SRB assay; assay type: cell-based; conditions: Homo sapiens, LNCaP, read-out: GI50
Procedure, shortened: (§1)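 Cells exposed for 144 h starting 24 h after seeding, 5000 cells/well. SRB assay with OD read at 490 nm. Growth inhibition calculated as (ODtreated−ODzero)/(ODcontrol−ODzero)×100; OD below ODzero counted as cell killing. Octuplicate wells, three independent experiments; IG50 and LC50 taken from this calculation.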

[10] = Growth inhibition of human LNCaP-AR cells expressing wild-type androgen receptor after 144 hrs by SRB assay; assay type: functional; procedure, shortened: as §1
LNCaP [11] = assay: Growth inhibition of (R)-bicalutamide-resisitant human LNCAP cells after 144 hrs by SRB assay; assay type: functional; procedure, shortened: as §1
[12] = Growth inhibition of human VCaP cells after 144 hrs by SRB assay; assay type: functional; procedure, shortened: as §1
[13] = target: T1, Androgen receptor (Homo sapiens); assay: Inhibition of androgen receptor in R1881-stimulated human LNCAP cells assessed as reduction in PSA mRNA level at 0.5 to 20 uM after 24 hrs by RT-PCR analysis; assay type: cell-based
[14] = target: T1, Androgen receptor (Homo sapiens); assay: Inhibition of androgen receptor in human LNCAP cells assessed as reduction in PSA mRNA level at 0.5 to 20 uM after 24 hrs by RT-PCR analysis; assay type: cell-based
LNCaP [15] = assay: Inhibition of cell survival in (R)-bicalutamide-resisitant human LNCAP cells after 144 hrs by TUNEL assay; assay type: cell-based
Procedure, shortened: (§2)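 Cells treated 144 h starting 24 h after seeding. Fixed in 1% paraformaldehyde then 70% ethanol, labeled with TUNEL mix (TdT, FITC-dUTP) for 60 min at 37 °C, counterstained with propidium iodide/RNase, and analyzed by flow cytometry for % apoptotic cells. For LNCaP and LNCaP-AR, compounds at 20 μM, three independent experiments.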

[16] = Inhibition of cell survival in human VCaP cells after 144 hrs by TUNEL assay; assay type: cell-based; procedure, shortened: as §2
CWR22R = assay: Inhibition of cell survival in human CWR22Rv1 cells after 144 hrs by TUNEL assay; assay type: functional, cell-based; conditions: 22Rv1, 144 h
[17] = target: T1, Androgen receptor (Homo sapiens); assay: Inhibition of androgen receptor in R1881-stimulated (R)-bicalutamide-resisitant human LNCAP cells assessed as reduction in PSA mRNA level at 20 uM after 24 hrs by RT-PCR analysis; assay type: cell-based
Procedure, shortened: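 LNCaP or LNCaP-Rbic cells (Rbic kept in 20 μM bicalutamide), 24 h after seeding, stimulated with 10 nM R1881 and treated 24 h with 10 or 20 μM compound. PSA mRNA measured by SYBR Green real-time RT-PCR in triplicate reactions, normalized to GAPDH and HPRT, expressed as fold over untreated. Two independent experiments.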

VCaP [18] = assay: Antitumor activity against human VCaP cells xenografted in CD-1 nu/nu mouse assessed as tumor regression at 10 mg/kg, po for 4 consecutive weeks starting on day 35 of tumor implantation measured after 100 days; assay type: functional, organism-based; set-up: dose 10 mg/kg
Procedure, shortened: (§3)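 Male CD-1 nu/nu mice, 5–6 weeks old, injected s.c. in the flank with 10⁶ VCaP cells in 50% Matrigel/50% serum-free medium. When tumors reached 50–100 mg, mice were randomized, 5 per group. Daily oral gavage at 10 mg/kg for 4 weeks in 80% PEG-400/20% Tween-80; controls got vehicle. Tumor weight from caliper (a×b²/2) three times weekly; body weight monitored.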

VCaP [19] = assay: Antitumor activity against human VCaP cells xenografted in CD-1 nu/nu mouse assessed as tumor regression at 10 mg/kg, po for 4 consecutive weeks starting on day 35 of tumor implantation measured after 60 days; assay type: functional, organism-based; set-up: dose 10 mg/kg; procedure, shortened: as §3
Mus musculus = assay: Toxicity in human VCaP cells xenografted CD-1 nu/nu mouse assessed as body weight loss at 10 mg/kg, po for 4 consecutive weeks starting on day 35 of tumor implantation measured up to 100 days; assay type: organism-based; set-up: dose 10 mg/kg, route oral; conditions: in vivo, 2400 h; procedure, shortened: as §3
[20] = Cytotoxicity against african green monkey COS7 cells; assay type: cell-based; conditions: chlorocebus aethiops, cos-7
LNCaP [21] = assay: Cytotoxicity against human LNCAP cells expressing mutant androgen receptor assessed as reduction in cell viability; assay type: cell-based
LNCaP [22] = assay: Induction of apoptosis in human LNCAP cells expressing mutant androgen receptor at 20 uM after 144 hrs by TUNEL assay; assay type: cell-based; procedure, shortened: as §2
LNCaP-AR = assay: Induction of apoptosis in human LNCaP-AR cells expressing wild-type androgen receptor at 20 uM after 144 hrs by TUNEL assay; assay type: functional; procedure, shortened: as §2
DU-145 = assay: Cytotoxicity against human DU145 cells after 144 hrs by SRB assay; assay type: cell-based; conditions: du-145, 144 h; procedure, shortened: as §1
[23] = Cytotoxicity against human PC3 cells after 144 hrs by SRB assay; assay type: cell-based; conditions: pc-3, 144 h; procedure, shortened: as §1

N#Cc1ccc(C[C@](O)(CS(=O)(=O)c2ccc(F)cc2)C(=O)Nc2ccc(C#N)c(C(F)(F)F)c2)cc1
inhibition [1]: 60%
inhibition [2]: 65%
Activity [3]: inactive
inhibition (LNCaP [4]): Active
inhibition (LNCaP [5]): Active
inhibition (LNCaP [6]): Active
Activity (LNCaP [7]): Non-toxic
Activity [8]: Non-toxic
GI50 (LNCaP [9]): 1.6 µM
GI50 [10]: 4.9 µM
GI50 (LNCaP [11]): 6.43 µM
GI50 [12]: 1.42 µM
inhibition [13]: inactive
inhibition [14]: Active
Activity (LNCaP [15]): Non-toxic
Activity [16]: Non-toxic
pIC50 (CWR22R): 5.30
inhibition [17]: Active
Activity (VCaP [18]): Active
Activity (VCaP [19]): Active
Activity (Mus musculus): Non-toxic
Activity [20]: Non-toxic
Activity (LNCaP [21]): Non-toxic
Activity (LNCaP [22]): Non-toxic
Activity (LNCaP-AR): inactive
Activity (DU-145): Non-toxic
Activity [23]: Non-toxic
